Bioassay records: PubChem BioAssay, several laboratories
Rows were chosen to be rich in hits. Some 2.1% of all compounds tested hit in one or more screens of this group.
UCH37 DUB inh: inhibitors of human UCH37 deubiquitinase, primary screen, biochemical, Ub-AMC cleavage, fluorescence; Ubiquitin carboxyl-terminal hydrolase isozyme L5 (Homo sapiens), Q9Y5K5; purified proteasome/UCH37; inhibition, % (test concentration not listed); hit rate 0.33% among 330,000;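 active means mean inhibition over replicate wells above about 20%, limit read from the data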;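 further: 0% = compound-free wells with enzyme and 100% = wells lacking proteasome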
Target sequence (Q9Y5K5 whole entry, looked up): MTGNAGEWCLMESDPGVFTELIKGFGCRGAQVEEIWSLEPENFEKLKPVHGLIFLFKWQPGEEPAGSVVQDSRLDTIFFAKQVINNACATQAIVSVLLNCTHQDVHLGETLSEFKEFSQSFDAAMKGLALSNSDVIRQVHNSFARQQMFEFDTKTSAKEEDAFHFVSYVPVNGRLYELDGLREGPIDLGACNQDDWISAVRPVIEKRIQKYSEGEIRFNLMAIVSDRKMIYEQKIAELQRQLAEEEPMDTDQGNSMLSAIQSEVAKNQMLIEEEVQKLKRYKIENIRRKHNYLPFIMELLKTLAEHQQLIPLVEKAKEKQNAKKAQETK
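system = Proteasome-associated human UCH37 deubiquitinase | amount = 0.15 nM proteasome as dispensed | medium = pH 7.4 Tris-HCl (50 mM) with ovalbumin, ATP-MgCl2, DTT | incubation = 30 min preincubation with enzyme, 25 min cleavage at room temperature | detection = AMC fluorescence 355/460 nm | read-out basis = percent inhibition | controls = no-proteasome and no-compound wells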
MIN6 prolif: inducers of MIN6 beta-cell proliferation, primary screen, ATP luminescence, uHTS; proliferation, % at 10 µM; MIN6 cells proliferation, ATPlite luminescence, 48 h; cells starved in 0.2% serum; 100% = growth in 10% serum; AID 2380, 2010; hit rate 0.29% among 330,000;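 active means compounds whose signal lies at least 3.5 SD above the mean of all wells on their plate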;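 further: 0% = DMSO-treated cells in low-serum medium and 100% = 10% serum control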
CRFR2-BP ag: agonists of CRF-BP/CRF-R2 complex, primary screen, cell-based, HEK293, calcium dye fluorescence, uHTS. calcium dye fluorescence (FLIPR); percent of saturating CRF peptide response. activation, % at 13.2 µM. hit rate 0.46% among 350,000. AID 588473, 2011;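 active means activation of at least 50%, plus an integration ratio under a set limit after plate pattern correction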;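 further: plate controls were neutral control wells without compound for no effect and CRF at EC100 for full effect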
CRFBP-R2 block: antagonists of CRF-BP/CRF-R2 complex, primary screen, cell-based, HEK293, calcium dye fluorescence, uHTS; inhibition, % at 11.8 µM; hit rate 0.59% among 350,000; CRF-induced calcium fluorescence;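 active means inhibition of the ligand-induced calcium signal above about 50% at the single tested concentration, limit read from the data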
H9c2 protect: cardioprotection against H2O2-induced cell death, primary screen, uHTS, H9c2 cells, ATPLite luminescence; H9c2 cardiomyocytes, H2O2 injury protection, 2 h; protection from H2O2 cell death, % at 20 µM; hit rate 0.63% among 360,000; AID 588492, 2011;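 active means compounds giving at least 50% protection of heart cells from peroxide-induced death in the single-dose screen, raw or plate-pattern-corrected value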;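 further: 0% = DMSO wells with peroxide and 100% = DMSO wells without peroxide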
hiPSC survival: enhancers of single-cell hiPSC survival, primary screen, ATPlite luminescence; 100% = ROCK inhibitor wells, 0% = DMSO; AID 602274, 2012; hit rate 0.044% among 360,000; survival enhancement, % at 20 µM; in the data active means survival enhancement above about 18%;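 further: cells exposed to compounds for 16 hours before the ATP read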
Starred values were filed as active, the others as inactive.

Cc1csc(=NN=Cc2ccccc2)n1Cc1ccco1 was read as UCH37 DUB inh 4.
Screening O=C(N/N=C/c1ccc(O)cc1)Nc1cccc2nsnc12 returned MIN6 prolif -4, CRFR2-BP ag -5, CRFBP-R2 block -12, H9c2 protect 58* and hiPSC survival -1.
For S=c1[nH]nc(-c2ccco2)n1N=C/C(Cl)=C/c1ccccc1 the results were UCH37 DUB inh 5.
`NCC1OC(n2cnc3c(N)ncnc32)CC1O` (stereo unspecified) gave CRFR2-BP ag 0, CRFBP-R2 block 4, H9c2 protect 1 and hiPSC survival 2.
Screening CCOc1ccccc1N(CC(=O)N1CCOCC1)S(=O)(=O)c1ccccc1 returned UCH37 DUB inh 1, MIN6 prolif -2, CRFR2-BP ag 291*, CRFBP-R2 block -127, H9c2 protect 13 and hiPSC survival -1.
For CC1Sc2ccc(S(=O)(=O)N3CCC(C(=O)NCC(C)c4ccccc4)CC3)cc2NC1=O (stereo unspecified) the results were UCH37 DUB inh 1, MIN6 prolif -1, CRFR2-BP ag 1, CRFBP-R2 block 53*, H9c2 protect -6 and hiPSC survival 0.
Screening Fc1cccc(Nc2nc3ccccc3n3cnnc23)c1 returned UCH37 DUB inh -3, MIN6 prolif 3, CRFR2-BP ag -1, CRFBP-R2 block -58, H9c2 protect 27 and hiPSC survival 2.
Cc1cc(C=NNC(=O)c2cccc([N+](=O)[O-])c2)c(C)n1-c1ccc(Cl)cc1Cl was read as UCH37 DUB inh 5.
`CCOC(=O)c1c(-c2ccc(C)o2)csc1NC(=O)COC(=O)c1ccc(NC(N)=O)cc1` gave UCH37 DUB inh -5, MIN6 prolif -6, CRFR2-BP ag -1, CRFBP-R2 block -25, H9c2 protect 61* and hiPSC survival 5.
For O=C(O)c1ccc(NN=Cc2ccc(-c3cc(Cl)ccc3Cl)o2)cc1 the results were UCH37 DUB inh -57.
COc1ccc(C(=O)Nc2nc(-c3ccccn3)cs2)cc1S(=O)(=O)N1CCOCC1 was read as UCH37 DUB inh 2, MIN6 prolif -5, CRFR2-BP ag 1, CRFBP-R2 block -9, H9c2 protect 54* and hiPSC survival 0.
`Cn1c(N=Cc2c[nH]c3ccccc23)nc2ccccc21` gave UCH37 DUB inh -2.
CNC(=O)c1c(NC(=O)c2ccc(S(=O)(=O)N3CCCc4ccccc43)cc2)sc2c1CCN(C)C2 was read as UCH37 DUB inh 6, MIN6 prolif -4, CRFR2-BP ag 159*, CRFBP-R2 block -128, H9c2 protect 1 and hiPSC survival 2.
For Cc1cc(C)nc(SCCC(=O)Nc2ccccc2C)n1 the results were UCH37 DUB inh -1, MIN6 prolif -4, CRFR2-BP ag 0, CRFBP-R2 block 75*, H9c2 protect -4 and hiPSC survival 0.
Screening CCn1cc(C=C2C(=O)c3ccccc3C2=O)c2ccccc21 returned UCH37 DUB inh 5, CRFR2-BP ag 196*, CRFBP-R2 block -246, H9c2 protect 6 and hiPSC survival 3.
Screening CN(C)c1ccc(/C=C/c2cccc[n+]2[O-])cc1 returned MIN6 prolif -1, CRFR2-BP ag 15, CRFBP-R2 block -20, H9c2 protect 0 and hiPSC survival 2.
For Cn1c(SCC(=O)c2ccc3c(c2)OCCO3)nnc1C(F)(F)F the results were UCH37 DUB inh 4, MIN6 prolif -2, CRFR2-BP ag -1, CRFBP-R2 block 111*, H9c2 protect 4 and hiPSC survival -1.
